TNAP inh no acc: TNAP (human) inhibition, acceptor-free conditions; purified TNAP, CDP-star luminescence, 30 min; inhibition, % at 20 µM; 200,000 compounds, 0.26% hits;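 active = tissue-nonspecific alkaline phosphatase inhibition above about 50% at 20 µM in the single-dose screen, limit read from the data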;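 also: 0% = DMSO negative control and 100% = EDTA positive control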
Arbovirus anti: blocks arbovirus infection; arbovirus infection cell-based antiviral screen; 200,000 compounds, 0.37% hits; inhibition, % at 10 µM; AID 1251; in the data active = inhibition above about 30%
PKD1 kinase inh: inhibitors of human PKD1 kinase; Q15139; PKD1 kinase fluorescence polarization assay; inhibition, % (test concentration not listed); 200,000 compounds, 0.056% hits; AID 797; in the data active = inhibition above about 50%
TNAP act hi DEA: TNAP (human) activation, high acceptor. P05186. 200,000 tested, under 10 active. activation factor at 20 µM. purified TNAP, CDP-star luminescence, 1 M DEA, 30 min; active compounds read high; 0 = EDTA background, 1 = DMSO-only activity;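 active = activation factor at least 2 at 20 µM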
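Dosing: 20 µM single point. System: human TNAP. Amount: TNAP 1/800 final. Incubation: 30 min, room temperature. Read-out: TNAP activation factor scaled between EDTA and DMSO control wells. Signal: luminescence from CDP-star hydrolysis. Medium: 1 M DEA, pH 9.8, Mg2+, Zn2+. Control set: EDTA negative control, DMSO positive control.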
TNAP inh hi DEA: TNAP (human) inhibition, high acceptor. P05186. purified TNAP, CDP-star luminescence, 1 M DEA. inhibition, % at 20 µM. 200,000 compounds, 0.03% hits;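 active = over 50% inhibition of tissue-nonspecific alkaline phosphatase at 20 µM in the single-dose screen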;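 also: plate controls were DMSO wells for no effect and EDTA-quenched wells as full inhibition for full effect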
Active calls of the source: *. The list is not random: actives were taken first. Their share in the collection is about 0.73%.

`Cc1ccccc1-c1nnc(NC(=O)c2cc3ccccc3oc2=O)s1` gave TNAP inh no acc 18, Arbovirus anti -4, PKD1 kinase inh -14, TNAP act hi DEA 1 and TNAP inh hi DEA 4.
O=C(NCC(c1ccco1)N1CCCCC1)c1ccc2c(c1)S(=O)(=O)c1ccccc1C2=O (stereo unspecified) was read as TNAP inh no acc -5, Arbovirus anti -3, PKD1 kinase inh -6, TNAP act hi DEA 1 and TNAP inh hi DEA 0.
O=C(Nc1nc2ccccc2s1)c1ccc(N2CCCCC2)c([N+](=O)[O-])c1 was read as TNAP inh no acc -9, Arbovirus anti 38*, PKD1 kinase inh -8, TNAP act hi DEA 0.9 and TNAP inh hi DEA 6.
Screening C(=N\Nc1nc(-c2ccccc2)cs1)/c1cccs1 returned TNAP inh no acc -15, Arbovirus anti 35*, PKD1 kinase inh -1, TNAP act hi DEA 1 and TNAP inh hi DEA 4.
For CCOc1ccc(-n2c(SCC(=O)Nc3cc(OC)c([N+](=O)[O-])cc3C)nc3ccccc32)cc1 the results were TNAP inh no acc -4, Arbovirus anti 54*, PKD1 kinase inh -13, TNAP act hi DEA 1 and TNAP inh hi DEA -2.
CC(C)C1OC(c2cccc(NC(=O)c3cccs3)c2)OCC1(C)C (stereo unspecified) was read as TNAP inh no acc -14, Arbovirus anti -23, PKD1 kinase inh -7, TNAP act hi DEA 1 and TNAP inh hi DEA -2.
For Cc1ccc(C(=O)N/N=C/c2ccc3c(c2)OCO3)o1 the results were TNAP inh no acc -6, Arbovirus anti -13, PKD1 kinase inh -5, TNAP act hi DEA 1 and TNAP inh hi DEA -2.
For O=c1cc(-c2ccc([N+](=O)[O-])cc2)nc2cc(-c3ccc(Cl)cc3)[nH]n12 the results were TNAP inh no acc 51*, Arbovirus anti -9, PKD1 kinase inh 4, TNAP act hi DEA 1 and TNAP inh hi DEA 3.
CCOc1ccc(S(=O)(=O)NCCC(=O)OCC(=O)N2CC(=O)Nc3ccccc32)cc1 was read as TNAP inh no acc -12, Arbovirus anti 8, PKD1 kinase inh -3, TNAP act hi DEA 1 and TNAP inh hi DEA -2.
For Cc1cc(C)nc(SCc2ccc(C(=O)N/N=C/c3ccccc3C(=O)O)cc2)n1 the results were TNAP inh no acc -15, Arbovirus anti -2, PKD1 kinase inh 6, TNAP act hi DEA 1 and TNAP inh hi DEA -4.
Screening CN=c1scc(-c2ccc(F)cc2)n1/N=C/c1ccc(O)c(O)c1 returned TNAP inh no acc 70*, Arbovirus anti -20, PKD1 kinase inh -9, TNAP act hi DEA 0.8 and TNAP inh hi DEA 19.
Screening Cc1ccc(OCCSCc2nnc(NC(=O)Nc3cccc(Cl)c3)s2)cc1 returned TNAP inh no acc -20, Arbovirus anti 38*, PKD1 kinase inh -6, TNAP act hi DEA 1 and TNAP inh hi DEA -4.
`O=C(O)CCN1C(=O)CC(N2C(=O)/C(=C/c3ccc(Cl)cc3)SC2=S)C1=O` (stereo unspecified) gave TNAP inh no acc 64*, Arbovirus anti -2, PKD1 kinase inh 2, TNAP act hi DEA 1 and TNAP inh hi DEA 4.
`C/C(=N\NC(=O)c1c(Cl)c(C)nn1C)c1ccc(NC(=O)c2ccncc2)cc1` gave TNAP inh no acc -2, Arbovirus anti 41*, PKD1 kinase inh 10, TNAP act hi DEA 1 and TNAP inh hi DEA -2.
Screening CCOC(=O)c1cc(NC(=O)Nc2nc3ccccc3s2)c(C)nc1C returned TNAP inh no acc 58*, Arbovirus anti -3, PKD1 kinase inh -15, TNAP act hi DEA 1 and TNAP inh hi DEA 3.
`COc1ccc(/C=C(/C(=O)c2ccc(Cl)cc2Cl)n2cncn2)cc1` gave TNAP inh no acc 0, Arbovirus anti 16, PKD1 kinase inh -7, TNAP act hi DEA 1 and TNAP inh hi DEA -1.
`CCN(Cc1ccncc1)Cc1cn[nH]c1-c1ccc(OC)cc1F` gave TNAP inh no acc 55*, Arbovirus anti 8, PKD1 kinase inh 8, TNAP act hi DEA 1.1 and TNAP inh hi DEA -6.
For CS(=O)(=O)N1CCC(C(=O)Nc2ccc(Cl)c(Cl)c2)CC1 the results were TNAP inh no acc -11, Arbovirus anti -1, PKD1 kinase inh -4, TNAP act hi DEA 1.1 and TNAP inh hi DEA -7.
O=C(CSc1n[nH]c(-c2ccc(Cl)cc2Cl)n1)Nc1ccccn1 was read as TNAP inh no acc 93*, Arbovirus anti 26, PKD1 kinase inh -2, TNAP act hi DEA 0.9 and TNAP inh hi DEA 8.
For CC(C)NC[C@@H](O)c1ccc(O)c(O)c1 the results were TNAP inh no acc 71*, Arbovirus anti -7, PKD1 kinase inh 4, TNAP act hi DEA 0.9 and TNAP inh hi DEA 9.
S=C(NCc1ccco1)N/N=C/c1ccccc1Cl was read as TNAP inh no acc -5, Arbovirus anti 2, PKD1 kinase inh -12, TNAP act hi DEA 1 and TNAP inh hi DEA -2.
Screening Cc1cccc2cc(CN(Cc3cccnc3)C(=O)c3ccccc3F)c(Cl)nc12 returned TNAP inh no acc 2, Arbovirus anti 8, PKD1 kinase inh -2, TNAP act hi DEA 1 and TNAP inh hi DEA 0.
`CCOC(=O)Cc1c(Sc2ccccc2)c2cc(C)ccc2n1C` gave TNAP inh no acc -13, Arbovirus anti 26, PKD1 kinase inh -4, TNAP act hi DEA 1 and TNAP inh hi DEA -3.
`CC1CCc2c(sc(NC(=O)c3ccccc3C(=O)O)c2C#N)C1` (stereo unspecified) gave TNAP inh no acc -8, Arbovirus anti 59*, PKD1 kinase inh -6, TNAP act hi DEA 1 and TNAP inh hi DEA -2.
CCN(CC)c1ccc(C(=O)O)cc1 was read as TNAP inh no acc -2, Arbovirus anti 8, PKD1 kinase inh 1, TNAP act hi DEA 0.9 and TNAP inh hi DEA 7.
Screening CC(C)n1c(NCCc2ccccc2)nc2c1c(=O)n(C)c(=O)n2C returned TNAP inh no acc -13, Arbovirus anti 30*, PKD1 kinase inh -10, TNAP act hi DEA 1 and TNAP inh hi DEA -5.
O=C(CSc1ccncc1)Nc1ccc2ccccc2c1 was read as TNAP inh no acc -1, Arbovirus anti 11, PKD1 kinase inh 71*, TNAP act hi DEA 1 and TNAP inh hi DEA 5.
`CC(C)(C)c1ccc(/C=N/NC(=S)Nc2cccnc2)cc1` gave TNAP inh no acc -6, Arbovirus anti -5, PKD1 kinase inh -6, TNAP act hi DEA 0.9 and TNAP inh hi DEA 6.
Screening O=C(Nc1ccc(Cl)cc1)c1ccc(OCC2CCCO2)cc1 (stereo unspecified) returned TNAP inh no acc -4, Arbovirus anti -4, PKD1 kinase inh -8, TNAP act hi DEA 1 and TNAP inh hi DEA 2.
`O=c1c2ccccc2cnn1Cc1n[nH]c(=S)n1-c1cc(Cl)cc(Cl)c1` gave TNAP inh no acc 61*, Arbovirus anti -15, PKD1 kinase inh -6, TNAP act hi DEA 0.9 and TNAP inh hi DEA 7.
Screening COc1ccc(S(=O)(=O)N2CCCCCC2)cc1C(=O)OCC(=O)NC(N)=O returned TNAP inh no acc -10, Arbovirus anti 1, PKD1 kinase inh 4, TNAP act hi DEA 1 and TNAP inh hi DEA -4.

Screening results (PubChem)
